One may read the LD50 as the dose expected to kill half of the subjects tested.

Data set [1] relates to Felis catus. Description: Dose estimated to produce 25 mm Hg fall in mean systemic blood pressure of anesthetized cat at 10 min after administration. The class given is functional.
Data set [2] concerns Rattus norvegicus. Kind of data set: Difference in systolic blood pressure of SH rats observed prior to the first application and 2 hr after the fifth application at the oral dose of 5 mg/kg was expressed as Delta BP. Type of data set: functional, Artery. The essentials:
(§1)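 Male spontaneously hypertensive rats (Wistar–Okamoto, 250–300 g, 12–16 weeks), conscious. Dosed orally once daily for 5 days in 0.9% NaCl or 0.5% carboxymethylcellulose (10 mL/kg); vehicle control group. Rats warmed at 37–38 °C for 10 min, then systolic pressure taken by tail-cuff (piezoelectric pulse detection). ΔBP = pre-first-dose minus 2 h after fifth dose; mean ± SEM, six animals.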

Data set [3] deals with Rattus norvegicus. Kind of data set: Difference in systolic blood pressure of SH rats observed prior to the first application and 2 hr after the fifth application at the oral dose of 25 mg/kg was expressed as Delta BP. Type of data set: functional, Artery. The method, boiled down: as §1
Data set [4] is described as follows: Compound was tested for toxicity in mice after intraperitoneal administration. The class given is organism-based. The note with it: mouse, in vivo, ip. The essentials: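 Mice (18–22 g), either sex. Compound dissolved in distilled water or suspended in 0.5% (carboxymethyl)cellulose and given ip at 10, 30, 100, 300 and 1000 mg/kg, 1 mL/100 g body weight. Animals observed for 48 h; approximate LD50 calculated by the Campbell and Richter method.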

In data set [5] the test system is Felis catus. Description: Blood pressure lowering activity in anesthetized cats after intravenous administration of […] of compound. The class given is functional.
The test system of data set [6] is Rattus norvegicus. Description: Delta BP refers to difference in systolic blood pressure of SH rats observed prior to the first application and 2 hr after the fifth application at the oral dose of 3 mg/kg. Type of data set: functional, Artery. The method, boiled down:
as §1

In data set [7] the test system is Rattus norvegicus. Kind of data set: Difference in systolic blood pressure of SH rats observed prior to the first application and 2 hr after the fifth application at the oral dose of 10 mg/kg was expressed as Delta BP. The class given is functional, Artery. The method, boiled down:
as §1

Regarding `CCc1cccc(C(C)C)c1Nc1cc2n(c(=O)n1)CCc1cc(OC)c(OC)cc1-2.Cl`, the ED25 in data set [1] was 3 mg/kg.

Compound `COc1cc2c(cc1OC)-c1cc(=Nc3c(C)cccc3C(C)C)n(C)c(=O)n1CC2.Cl` gave a Delta blood pressure in data set [2] of 0 mmHg. Moreover, in data set [1], the ED25 was 1 mg/kg. `COc1cc2c(cc1OC)-c1cc(Nc3ccccc3Cl)nc(=O)n1CC2.Cl` gave a Delta blood pressure in data set [3] of 0 mmHg. In addition, the ED25 in data set [1] was 1.4 mg/kg. For `COc1cc2c(cc1OC)-c1cc(=Nc3ccc(C)cc3C)n(C)c(=O)n1CC2.Cl`, in data set [1], the ED25 is 10 mg/kg.

`COc1cc2c(cc1OC)-c1cc(Nc3c(C)cccc3C(C)(C)C)nc(=O)n1CC2.Cl` displayed a Delta blood pressure in data set [3] of 0 mmHg. For the same compound, the ED25 in data set [1] was 1.8 mg/kg. As to `CCn1c(=Nc2c(C)cc(C)cc2C)cc2n(c1=O)CCc1cc(OC)c(OC)cc1-2.Cl`, the LD50 in data set [4] amounted to 65 mg/kg. Further, the ED25 in data set [5] is 0.025 mg/kg; in data set [1] it was 0.1 mg/kg. Also, the Delta blood pressure in data set [2] is -20 mmHg. Turning to `CCc1cccc(C(C)CC)c1N=c1cc2n(c(=O)n1C)CCc1cc(OC)c(OC)cc1-2.Cl` (centres undefined), the Delta blood pressure in data set [3] is reported as -20 mmHg. For the same compound, the ED25 in data set [1] is 3.5 mg/kg. As for `COc1cc2c(cc1OC)-c1cc(N(C)c3c(C)cc(C)cc3C)nc(=O)n1CC2.Cl`, the LD50 in data set [4] worked out at 27 mg/kg. Besides, the ED25 in data set [5] and in data set [1] was 0.03 mg/kg in each case. For the same compound, in data set [2], the Delta blood pressure is -45 mmHg. For `COc1cc(Nc2cc3n(c(=O)n2)CCc2cc(OC)c(OC)cc2-3)cc(OC)c1.Cl`, the ED25 in data set [1] was 3.4 mg/kg. Same read-out and setting: for `COc1cc2c(cc1OC)-c1cc(Nc3cc(OC)c(OC)c(OC)c3)nc(=O)n1CC2.Cl` the value was 0.8 mg/kg; for `COc1cc2c(cc1OC)-c1cc(Nc3c(Cl)cc(Cl)cc3Cl)nc(=O)n1CC2.Cl`, 0.5 mg/kg. Take `COc1cc2c(cc1OC)-c1cc(Nc3ccc(C)c(Cl)c3Cl)nc(=O)n1CC2.Cl`: in data set [3], the Delta blood pressure is given as -19 mmHg. Moreover, the ED25 in data set [1] is 5 mg/kg. For `COc1cc2c(cc1OC)-c1cc(Nc3c(C)cc(C)cc3C)nc(=O)n1CC2.Cl`, the LD50 in data set [4] amounted to 82.5 mg/kg. Further, the ED25 in data set [5] and in data set [1] was 0.2 mg/kg each time. In data set [2], the Delta blood pressure was -37 mmHg. Regarding `COc1cc2c(cc1OC)-c1cc(=Nc3c(C)cc(C)cc3C)n(CP(C)(C)=O)c(=O)n1CC2.Cl`, the LD50 in data set [4] worked out at 65 mg/kg. In addition, the ED25 in data set [5] is 0.5 mg/kg; in data set [1] it was 0.1 mg/kg. For the same compound, the Delta blood pressure in data set [2] is listed as -33 mmHg. Regarding `COc1cc2c(cc1OC)-c1cc(Nc3c(C)cccc3C(C)C)nc(=O)n1CC2.Cl`, the ED25 in data set [1] was 2.2 mg/kg.

For the compound `COc1cc2c(cc1OC)-c1cc(=Nc3c(F)cccc3F)n(CP(C)(C)=O)c(=O)n1CC2.Cl`, the Delta blood pressure in data set [3] is on record as 0 mmHg. Also, the ED25 in data set [1] was 0.4 mg/kg.

In the case of `CCOc1ccccc1Nc1cc2n(c(=O)n1)CCc1cc(OC)c(OC)cc1-2.Cl`, the Delta blood pressure in data set [3] is reported as -27 mmHg. Further, the ED25 in data set [1] was 1.2 mg/kg. As to `CCOc1ccc(Nc2cc3n(c(=O)n2)CCc2cc(OC)c(OC)cc2-3)cc1.Cl`, in data set [1], the ED25 was 50 mg/kg. In data set [3], `COc1cc2c(cc1OC)-c1cc(Nc3c(F)cccc3F)nc(=O)n1CC2` yielded a Delta blood pressure of 0 mmHg. The ED25 in data set [1] is 3.5 mg/kg. In the case of `COc1cc2c(cc1OC)-c1cc(=Nc3c(C)cccc3C)n(C)c(=O)n1CC2`, the ED25 in data set [1] is 3.5 mg/kg.

Turning to `CCN(c1cc2n(c(=O)n1)CCc1cc(OC)c(OC)cc1-2)c1c(C)cc(C)cc1C`, the median lethal dose (LD50) in data set [4] is 65 mg/kg. In addition, the Delta blood pressure in data set [6] is listed as -13 mmHg. Further, the results for the ED25 in data set [5] and in data set [1] were 0.1 mg/kg and 0.025 mg/kg, respectively. Regarding `COc1cc2c(cc1OC)-c1cc(Nc3ccc(Cl)cc3Cl)nc(=O)n1CC2`, the Delta blood pressure in data set [3] is on record as 0 mmHg. Moreover, the ED25 in data set [1] was 1 mg/kg. For `COc1cc2c(cc1OC)-c1cc(Nc3ccc(C)c(C)c3)nc(=O)n1CC2`, the ED25 in data set [1] was 10 mg/kg. With `COc1cc2c(cc1OC)-c1cc(=Nc3c(C)cc(C)cc3C)n(C(C)C)c(=O)n1CC2`, in data set [1], the ED25 was 0.1 mg/kg. Also, the Delta blood pressure in data set [7] is listed as -34 mmHg. In the case of `COc1cc2c(cc1OC)-c1cc(Nc3cc(C)cc(C)c3)nc(=O)n1CC2`, the ED25 in data set [1] was 3 mg/kg. Regarding `COc1cc2c(cc1OC)-c1cc(=Nc3c(Cl)cc(Cl)cc3Cl)n(C)c(=O)n1CC2`, the Delta blood pressure in data set [3] was -21 mmHg. For the same compound, the ED25 in data set [1] is 3 mg/kg.

For the compound `COc1cc2c(cc1OC)-c1cc(N(CP(C)(C)=O)c3c(F)cccc3F)nc(=O)n1CC2`, the Delta blood pressure in data set [3] stood at 0 mmHg. The ED25 in data set [1] is 2.4 mg/kg. For `COc1cc2c(cc1OC)-c1cc(Nc3ccc(O)cc3)nc(=O)n1CC2`, the ED25 in data set [1] is 10 mg/kg. As to `COc1cc2c(cc1OC)-c1cc(Nc3ccc(C)cc3C)nc(=O)n1CC2`, in data set [3], the Delta blood pressure is -41 mmHg. Besides, in data set [1], the ED25 was 1 mg/kg. Turning to `COc1cc2c(cc1OC)-c1cc(Nc3ccc(C)c(N)c3)nc(=O)n1CC2`, in data set [1], the ED25 is 2.4 mg/kg.

Take `CCc1ccccc1Nc1cc2n(c(=O)n1)CCc1cc(OC)c(OC)cc1-2`: the ED25 in data set [1] was 10 mg/kg. The same measure, in the same setting: for `COc1ccc(OC)c(Nc2cc3n(c(=O)n2)CCc2cc(OC)c(OC)cc2-3)c1` the value was 50 mg/kg. Turning to `COc1cc2c(cc1OC)-c1cc(N(c3c(C)cc(C)cc3C)C(C)C)nc(=O)n1CC2`, the Delta blood pressure in data set [2] is recorded as -37 mmHg. Further, in data set [1], the ED25 was 0.5 mg/kg. As for `COc1cc2c(cc1OC)-c1cc(Nc3ccccc3C(=O)O)nc(=O)n1CC2`, the ED25 in data set [1] is 50 mg/kg. Still for that read-out and setting: to `COc1cc2c(cc1OC)-c1cc(Nc3c(Cl)cccc3Cl)nc(=O)n1CC2` belongs 2 mg/kg; to `CCCCN(c1cc2n(c(=O)n1)CCc1cc(OC)c(OC)cc1-2)c1c(C)cc(C)cc1C`, 0.08 mg/kg.

On to `COc1cc2c(cc1OC)-c1cc(Nc3c(C)cccc3C)nc(=O)n1CC2`, for which the Delta blood pressure in data set [2] was -27 mmHg. For the same compound, the ED25 in data set [1] was 0.1 mg/kg. With `COc1cc2c(cc1OC)-c1cc(Nc3ccc(Cl)cc3)nc(=O)n1CC2`, the ED25 in data set [1] is 50 mg/kg. Consider `COc1cc2c(cc1OC)-c1cc(N(C(C)=O)c3c(C)cc(C)cc3C)nc(=O)n1CC2`, for which, in data set [4], the median lethal dose (LD50) amounted to 825 mg/kg. In addition, the ED25 in data set [5] and in data set [1] was 0.25 mg/kg in each case. Further, the Delta blood pressure in data set [7] was -24 mmHg. Turning to `COc1cc2c(cc1OC)-c1cc(=Nc3c(F)cccc3F)n(C)c(=O)n1CC2`, the ED25 in data set [1] was 0.5 mg/kg. In data set [7], this compound gave a Delta blood pressure of 0 mmHg.

For `COc1cc2c(cc1OC)-c1cc(Nc3cccc(C(F)(F)F)c3)nc(=O)n1CC2`, the ED25 in data set [1] was 2 mg/kg.

For `N/N=c1\[nH][nH]/c(=N\N)c2ccccc12` [DIHYDRALAZINE], the Delta blood pressure in data set [2] is -60 mmHg. Moreover, the ED25 in data set [1] was 1 mg/kg.

Turning to `Nc1cc(N2CCCCC2)nc(N)[n+]1[O-]` [MINOXIDIL], the Delta blood pressure in data set [2] is given as -51.2 mmHg. For the same compound, the ED25 in data set [1] was 1.2 mg/kg.

The record behind these values is ChEMBL document CHEMBL1122780, “Trequinsin, a potent new antihypertensive vasodilator in the series of 2-(arylimino)-3-alkyl-9,10-dimethoxy-3,4,6,7-tetrahydro-2H-py rim ido [6,1-a]isoquinolin-4-ones” (J Med Chem, 1984).
